Bioassay records (PubChem)
ERAP1 inh = blocks human ERAP1 aminopeptidase activity. recombinant ERAP1, Leu-AMC fluorescence, 60 min. inhibition, % at 10.7 µM. actives 0.15% (n = 340,000). AID 652197;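 active = mean replicate inhibition of at least 30%, or all replicates individually reaching that 30% level; inactive = mean below 30% and not every replicate reaching it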;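 also: 0% = neutral control wells and 100% = L-leucinethiol positive control wells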
F508del corr = correctors of CFTR F508del function in bronchial epithelial cells | activity (quench increase), % at 7.58 µM | AID 720511 | CFBE cells, YFP halide quenching; stimulated with forskolin plus potentiator P3; % fluorescence drop versus neutral controls | actives 0.36% (n = 350,000);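 active = mean added fluorescence quench of at least 8% versus neutral control, with both replicates also reaching 8%; inconclusive = only one of the mean or replicate conditions met; inactive = mean below 8% and not both replicates reaching 8%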;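 also: cells transiently co-express mutant CFTR-F508del with the halide-sensitive YFP; corrector assay measuring rescue of mutant channel to the surface after 24 h compound exposure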
DENV2 CPE rescue = protects cells from dengue virus 2 cytopathic effect; CPE inhibition, % at 9.99 µM; actives 1.7% (n = 350,000); DENV2-infected cells, cytopathic effect rescue, plate reader; in the data active = CPE inhibition above about 20%, passing the limit was not always enough; inconclusive = no clear call, values can overlap the other calls; tested in BHK-21 cells;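 also: 0% = median of neutral control wells and 100% = median of positive control wells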
E-selectin induc = induces E-selectin expression in human endothelial cells; HUVEC E-selectin immunofluorescence imaging; normalized: neutral wells 0, TNF-alpha wells 100; activation, % at 7.58 µM; actives 0.37% (n = 260,000);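 active = mean E-selectin-positive cell signal at least 10% of the positive control, reached in at least 60% of replicates, without over 20% cell loss; inconclusive = no rule given, readout overlaps actives, possibly toxicity-flagged; inactive = the rest, including those meeting only one limit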
Target sequence (P16581 whole entry, looked up): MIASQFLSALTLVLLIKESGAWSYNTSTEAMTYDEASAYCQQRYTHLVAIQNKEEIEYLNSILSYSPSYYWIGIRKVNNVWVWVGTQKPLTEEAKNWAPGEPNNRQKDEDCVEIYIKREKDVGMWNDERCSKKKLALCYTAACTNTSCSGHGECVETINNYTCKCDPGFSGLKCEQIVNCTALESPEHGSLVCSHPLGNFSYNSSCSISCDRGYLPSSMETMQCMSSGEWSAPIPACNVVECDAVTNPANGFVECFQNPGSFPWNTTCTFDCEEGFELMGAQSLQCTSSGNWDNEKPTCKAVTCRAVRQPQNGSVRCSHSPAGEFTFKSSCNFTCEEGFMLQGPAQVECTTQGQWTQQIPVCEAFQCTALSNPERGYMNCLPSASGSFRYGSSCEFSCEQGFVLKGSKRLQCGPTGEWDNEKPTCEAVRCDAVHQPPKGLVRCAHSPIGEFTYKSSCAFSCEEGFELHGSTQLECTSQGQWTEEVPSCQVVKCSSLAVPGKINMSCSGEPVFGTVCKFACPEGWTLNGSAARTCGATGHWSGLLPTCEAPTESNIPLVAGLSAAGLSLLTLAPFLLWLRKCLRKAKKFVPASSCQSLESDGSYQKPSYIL
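Test system: HUVEC; input: 3,000 HUVEC/well; measured by: immunofluorescence imaging; read-out: % PE-positive cells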
FGF22 binding-1 = binders of recombinant human FGF22 by thermal shift; SYPRO orange fluorescence; percent of sucrose octasulfate shift, DMSO zero; actives 1.5% (n = 340,000); activity (Tm shift, normalised), % at 9.99 µM; AID 651658;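 active = mean Tm shift, scaled 0 neutral to 100 positive control, at about 1.3% or above, every replicate too, limit read from the data; inconclusive = no clear call, values can overlap the other calls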
FGF22 binding-2 = binders of human FGF22 by thermal shift; shares compounds with FGF22 binding-1; recombinant FGF22 thermal shift, SYPRO orange fluorescence; thermal shift activity, °C (ΔTm) at 38 µM; actives 2% (n = 1,000); AID 720646;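 active = fitted rise in melting shift crosses a set limit at or below the top valid dose tested; inconclusive = flat fit at mid-level activity, or a poor quality fit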
SYPRO no-protein = compound-only SYPRO artifact for FGF22 binders | shares compounds with FGF22 binding-1 | compound-only SYPRO orange thermal shift counter-screen, no protein | AC50, µM (series often up to 38 µM) | actives 2% (n = 1,000);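 active = rising signal whose fitted curve reaches the 0.54 level within the top valid dose, showing a melting point, actives reach about 13 µM in these data; inactive = the rest, including activity in the opposite direction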; also: value is where the raw curve crosses a fixed level and not half-maximal
Active calls of the source: *; i = inactive; ? = inconclusive; . = no result given; ! = a repeat was not active; [ ] = dose if it differs, or a comment. The list is not random: actives were taken first. Their share in the collection is about 3.7%.

SMILES	ERAP1 inh	F508del corr	DENV2 CPE rescue	E-selectin induc	FGF22 binding-1	FGF22 binding-2	SYPRO no-protein
NC(=O)c1cccnc1Nc1ccccc1F	-4	-1	-5	1	1.4*	0.11	i
C[C@H](CO)N1C[C@H](C)[C@H](CN(C)C(=O)c2cc(-c3ccccc3)on2)OCc2cnnn2CCCC1=O	-6	-1	?	0	30*!	0.091	i
C[C@H](CO)N1C[C@H](C)[C@@H](CN(C)CC2CCCCC2)Oc2ccc(NS(=O)(=O)c3cn(C)cn3)cc2C1=O	-1	-2	4	.	0	.	.
CCCCn1cnc2c(SCc3cccc(F)c3)nc(N)nc21	1	1	17	0	23*	0.048	i
C[C@H](CO)N1C[C@H](C)[C@@H](CN(C)S(=O)(=O)c2cn(C)cn2)Oc2ccc(NC(=O)Nc3ccc(C(F)(F)F)cc3)cc2CC1=O	2	-1	18	0	0	.	.
O=C(NC1CCC1)[C@@H]1[C@@H](CO)[C@@H]2Cn3c(ccc(-c4ccncc4)c3=O)[C@H]1N2Cc1cocn1	2	1	-10	0	0	.	.
Nc1nc(SCc2ccccc2)c2ncn(C3OC(CO)C(O)C3O)c2n1 (stereo unspecified)	2	3	-3	0	0	.	.
COc1ccc(-c2nc3ccc([N+](=O)[O-])cc3[nH]2)cc1	0	.	-7	-2	2.6*	0.11	i
CCc1nnc(NC(=O)CN2CCN(Cc3ccc(C)cc3)CC2)s1	-7	0	3	.	1.7*	0.16	i
C=CCC1c2cccc(C(=O)O)c2C(=O)N1c1cccc(OC)c1 (stereo unspecified)	-9	0	-2	1	18*	0.13	i
O=C(C[C@H]1C[C@@H]2c3cc(NC(=O)NC4CCCC4)ccc3O[C@@H]2[C@H](CO)O1)NC1CCCC1	1	-3	-8	-1	1.4*	-0.15	i
COC(=O)[C@]1(C)N[C@H](c2ccc(-c3ccccc3)cc2)[C@@H]2C(=O)N(C)C(=O)[C@@H]21	-1	1	-9	0	8.1*	-0.025	i
C[C@H]1CN([C@@H](C)CO)C(=O)c2cc(C#Cc3ccccc3F)cnc2O[C@@H]1CN(C)C	-1	1	-6	0	0	.	.
O=C(Nc1ccc(O)cc1)c1cccc(Oc2ccc([N+](=O)[O-])cc2)c1	-3	1	11	.	3.1*	0.16	i
CC(=O)N[C@H]1CC[C@H](CC(=O)NCc2ccc(Cl)cc2)O[C@@H]1CO	-7	2	0	0	0	.	.
Cc1ccc(NC(=O)C2CCCN2C(=O)Oc2ccccc2)c(C)c1 (stereo unspecified)	3	-1	-3	1	2.2*	-0.007	i
CS(=O)(=O)Nc1ccc2c(c1)[C@@H]1C[C@H](CC(=O)NCCc3ccccc3)O[C@@H](CO)[C@@H]1O2	2	-1	2	0	1.4*	-0.079	i
O=[N+]([O-])c1ccc(S(=O)(=O)Nc2nnc(C(F)(F)F)s2)cc1	1	0	6	0	1.5*	-0.06	i
O=C(N[C@H]1C=C[C@H](CC(=O)N2CCCCC2)O[C@H]1CO)c1cccc(F)c1	0	-3	-8	0	1.5*	.	i
CCCCN(C(=O)c1ccc2c(c1)OCCO2)c1c(N)n(CCCC)c(=O)[nH]c1=O	2	-1	-4	6	21*	0.11	i
N#C[C@@H]1[C@@H](c2ccc(C3=CCCCC3)cc2)[C@H](CO)N1S(=O)(=O)c1ccccc1	-1	1	-5	0	1.3*	-0.2	i
O=C(c1cccc(F)c1)N1CC2(C1)[C@H](c1ccccc1)[C@@H](CO)N2C(=O)C1CC1	1	5	19	0	-1	.	.
CN(Cc1ccco1)C(=O)Cn1ncc2c([nH]c3ccccc32)c1=O	3	6	20	.	0	.	.
C[C@@H]1CN([C@H](C)CO)C(=O)c2cccc(NC(=O)NC3CCCCC3)c2O[C@H]1CN(C)CC1CCCCC1	-2	-3	-5	0	0	.	.
C[C@@H]1CCCCO[C@H](CN(C)Cc2ccc3c(c2)OCO3)[C@H](C)CN([C@@H](C)CO)C(=O)c2cc(NC(=O)Nc3cccc4ccccc34)ccc2O1	.	0	-25	0	-1	.	.
SMILES	ERAP1 inh	F508del corr	DENV2 CPE rescue	E-selectin induc	FGF22 binding-1	FGF22 binding-2	SYPRO no-protein
CCN1C(=O)c2cccc3c(S(=O)(=O)Nc4ccc(O)c(C(=O)O)c4)ccc1c23	2	2	0	-1	8.4*	0.045	i
CCOc1ccccc1N(CC(=O)Nc1cccc(OC)c1)S(=O)(=O)c1ccccc1	3	3	-4	0	0	.	.
Cc1cc(NC(=O)CSCc2nc(-c3cccc(F)c3)oc2C)no1	0	1	-2	0	0	.	.
CN(C)C(=O)c1cccc(-c2ccccc2[C@H]2[C@@H](C#N)N(C(=O)C3CCCCC3)[C@@H]2CO)c1	-2	0	2	0	0	.	.
O=C(CC1CC1)N1CC2(C1)[C@H](c1ccccc1)[C@@H](CO)N2CC1CCOCC1	0	2	-9	0	-1	.	.
N#CCc1nn(-c2ccccc2)c2ncnc(N)c12	0	2	3	.	1.5*	-0.003	i
O=C1Cc2ccccc2C(=O)N1c1cccc(Cl)c1	-2	-2	2	.	2.2*	0.02	i
O=[N+]([O-])c1cc(CS(=O)(=O)Oc2ccc(Cl)cc2)c(O)c([N+](=O)[O-])c1	6	0	1	2	1.4*	0.11	i
C[C@@H]1CN([C@H](C)CO)C(=O)c2cc(NC(=O)Cc3cn(C)c4ccccc34)ccc2O[C@@H]1CN(C)S(=O)(=O)c1ccccc1	-1	1	-2	.	25*	0.16	i
CN(C)C(=O)[C@@H]1[C@@H](CO)[C@@H]2Cn3c(ccc(-c4ccncc4)c3=O)[C@@H]2N1Cc1ccccc1	0	.	2	0	0	.	.
C[C@@H]1CN([C@H](C)CO)C(=O)Cc2cc(N(C)C)ccc2O[C@@H]1CN(C)Cc1ccc(Cl)c(Cl)c1	1	5	-9	0	40*	.	i
O=C(NCc1ccccn1)C1CCN(S(=O)(=O)c2ccccc2F)CC1	2	1	4	-1	0	.	.
CCOC(=O)CCc1c(C)c2ccc(OC3CCCCC3=O)c(C)c2oc1=O (stereo unspecified)	2	-1	-1	.	0	.	.
O=C(Cc1ccccc1)N1C[C@@H]2[C@H](c3ccccc31)[C@@H](CO)N2C(=O)C1CCCC1	.	-1	.	0	.	.	.
NS(=O)(=O)c1ccc2c(c1)C(=NO)c1cc(S(N)(=O)=O)ccc1-2	2	5	4	0	28*	0.049	i
C[C@H](CO)N1C[C@H](C)[C@@H](CN(C)CC2CC2)Oc2ccc(NS(=O)(=O)c3cccs3)cc2C1=O	-1	-3	10	0	5.2*	0.096[42 µM]	i
COCC(=O)N1CC2(C1)CN(Cc1cc(F)ccc1F)[C@@H](CO)c1c2c2ccc(OC)cc2n1C	-1	3	-1	0	0	.	.
COc1ccc(S(=O)(=O)Nc2ccc3c(c2)CC(=O)N([C@H](C)CO)C[C@H](C)[C@H](CN(C)Cc2ccc(Cl)c(Cl)c2)O3)cc1	-1	2	?	0	0	.	.
